Experimental data of several laboratories.
Compare with care: the assays were run in different laboratories.
Target: Dual specificity tyrosine-phosphorylation-regulated kinase 3 (DYRK3, Homo sapiens, UniProt O43781)

Compound	test	conditions	endpoint	value
O=C(O)c1ccc2c(c1)nc(NCCc1cccc(Cl)c1)c1ncncc12	enzyme activity, inhibitor, radiometric	1 µM	remaining activity	37%
Cc1cc(NC(=O)c2cccc3cc(-c4cccc5[nH]nc(N)c45)ccc23)ccc1F	enzyme activity, inhibitor	0.1 µM	activity vs control	105%
O=C(O)c1ccc2c(c1)nc(NCc1ccccc1)c1ncncc12	enzyme activity, inhibitor, radiometric	1 µM	remaining activity	31%
COc1cc2ncnc(Nc3ccc(Oc4ccccc4)cc3C)c2cc1OC	enzyme activity, inhibitor	1 µM	inhibition	1%
COc1cc(-c2cc(-c3ccc(N4CCNCC4)cc3)cnc2C)cc(OC)c1OC	enzyme activity, inhibitor	1 µM	inhibition	1%
O=C(O)c1ccc2c(c1)nc(Nc1ccc(F)c(Cl)c1)c1ncncc12	enzyme activity, inhibitor, radiometric	1 µM	remaining activity	8%
Cn1cnc(Br)c1C1=CN(c2ncnc3[nH]cnc23)CCS1	enzyme activity, inhibitor, radiometric	2 µM	inhibition	98%
Oc1cccc(-c2nc(N3CCOCC3)c3oc4ncccc4c3n2)c1	enzyme activity, inhibitor	10 µM	remaining activity	64%
CCCS(=O)(=O)Nc1ccc(F)c(C(=O)c2c[nH]c3ncc(-c4ccc(Cl)cc4)cc23)c1F	enzyme activity, inhibitor	1 µM	inhibition	< 10%
CN(c1ncccc1CNc1nc(Nc2ccc3c(c2)CC(=O)N3)ncc1C(F)(F)F)S(C)(=O)=O	enzyme activity, inhibitor	1 µM	inhibition	66.8%
O=C1Nc2ccc(Cl)cc2C1=Cc1cc(Cl)c(O)c(Cl)c1	cell-free assay	0.5 µM	remaining signal	91.8%
O=C(O)c1ccc2c(c1)nc(NCCc1cccc(F)c1)c1ncncc12	enzyme activity, inhibitor, radiometric	1 µM	remaining activity	17%
Nc1nc(Nc2ccccc2)sc1C(=O)c1c(F)cccc1F	enzyme activity, inhibitor	10 µM	remaining activity	83%
